The text below walks through data of PMC6863147 (Clinical cancer research : an official journal of the …, 2019).

Series [1] relates to recurrent RB-positive glioblastoma. To be noted: 22 patients; cited from earlier work.
The nature of series [2]: plasma pharmacokinetics in recurrent glioblastoma patients. The class given is in vivo, human. Summed up:
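Patients took 900 mg oral daily. Blood was drawn before dosing and 0.5, 1, 2, 4, 6, 8 and 24 h after the fourth dose. Plasma was held at −80 °C. Totals were measured by validated LC-MS/MS, and unbound levels as total × fraction unbound (equilibrium dialysis). Noncompartmental analysis gave Cmax, Tmax, AUCτ and CL/F (dose/AUCτ), summarised as mean, median, range and coefficient of variation.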

Series [3] is classed as in vivo, human.
For series [4], the system named is phosphorylation of RB (pRB). In words: tumor pharmacodynamics, pRB immunohistochemistry. The class given is in vivo, human. The procedure, abridged: (§1)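 Patients took 900 mg/d oral for 5 days, with resection 2, 8 or 24 h after the last dose. Surgical FFPE tissue and matched archival tissue from the initial resection were stained together on an automated platform, with positive and no-primary controls. Antibodies: pRB 1:400, pFOXM1 1:200, MIB-1 1:100, cleaved caspase-3 1:300. Nuclear % positive cells were compared by paired t-test on log values (two-sided 5%), also after normalising to the untreated historical-control median, overall and per arm.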

Series [5] deals with proliferative marker MIB-1. As to the kind of experiment: tumor pharmacodynamics, MIB-1 immunohistochemistry. The class given is in vivo, human. To be noted: vs archival tissue, P = 0.039. Summed up: as §1
Series [6] concerns apoptotic marker cleaved caspase-3. As to the kind of experiment: tumor pharmacodynamics, cleaved caspase-3 immunohistochemistry. To be noted: P = 0.19. It is filed as in vivo, human. The procedure, abridged: as §1
Series [7] concerns phosphorylation of FOXM1 (pFOXM1). As to the kind of experiment: tumor pharmacodynamics, pFOXM1 immunohistochemistry. The class given is in vivo, human. To be noted: P = 0.142, primarily at 8-hour postdose. Summed up: as §1
Another series has as its system pS6. As to the kind of experiment: longitudinal tissue analysis, pS6 immunohistochemistry. The class given is in vivo, human. To be noted: 3 patients. The procedure, abridged:
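Samples were from expansion-cohort patients (600 mg daily, 21 days on/7 off) re-resected at recurrence. Enhancing tumor was collected. Archival, Phase 0 surgical and post-treatment FFPE tissue was immunostained on an automated platform (anti-pS6 1:100). The software nuclear function quantified % positive cells.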

The test system of a further series is p4EBP1. As to the kind of experiment: longitudinal tissue analysis, p4EBP1 immunohistochemistry. The class given is in vivo, human. To be noted: 3 patients.
For a further series, the system named is recurrent glioblastoma. In words: pharmacokinetic/pharmacodynamic-guided expansion cohort, clinical response. It is filed as in vivo, human.
Series [8] can be described thus: safety and tolerability in glioblastoma patients. To be noted: human, in vivo.
In a further series the test system is CDK4/6. To be noted: read-out: in vitro IC50 for inhibition of CDK4/6 kinase activity; cited from earlier work.
Setting [9] is: 2 to 24 hours after fifth 900 mg dose.
[10] abbreviates: human, non-enhancing tumor region, oral, 900 mg.

SMILES strings stand for the structures. “And” between values parts separate entries of the source, which are not always exact repeats. Equal values may be shown once.

For `CC(=O)c1c(C)c2cnc(Nc3ccc(N4CCNCC4)cn3)nc2n(C2CCCC2)c1=O` [Palbociclib], in series [1], the “clinical efficacy in terms of prolonging PFS” value is “limited clinical efficacy”.

As usually defined, the half-life is how long it takes for the measured level to halve. Lower therefore signals fast loss. In series [2] (human, plasma, po, 900 mg), `CN(C)C(=O)c1cc2cnc(Nc3ccc(N4CCNCC4)cn3)nc2n1C1CCCC1` [ribociclib, Ribociclib] had a half-life of 13.5 h. Moreover, the “coefficient variation in drug exposure (Cmax, Ctrough, AUC0-24h)” value in series [2] (inter-individual, among 12 patients) is “about 50%”. Besides, in series [2] (steady-state, 900 mg daily), the “fluctuation of unbound plasma concentration, trough to peak” value is on record as 3.4 fold; the “unbound plasma concentration, mean peak level” value turned out to be 440 nM; the “unbound plasma concentration, mean trough level” value came to 130 nM. Further, in [3] (setting [9]), the “mean unbound concentration in enhancing tumor region” value is 2.152 µmol/kg and 2.152 ± 1.559 µmol/kg; the “mean unbound concentration in non-enhancing tumor region” value was 0.560 µmol/kg and 0.560 ± 0.364 µmol/kg. Further, in series [3] (setting [10]), the concentration at 2 h is 510 nM, the concentration at 8 h came to 600 nM and the concentration at 24 h is 350 nM. In series [4] (9 of 12 Phase 0 patients, vs matched archival tissue), the “patients with > 20% decrease in pRB levels” value is 75%. Besides, in series [4] (12 treated patients, 900 mg/d for 5 days), the “average decrease in pRB levels” value was found to be 50%. Also, in [4] (Phase 0 operation specimens, 3 re-resected patients), the pRB positive cells is given as 7.4%. Also, the pRB positive cells in series [4] (post-treatment (recurrence after monotherapy), 3 patients) was 19.96%. Also, the “MIB-1 change after Phase 0 exposure” value in series [5] was “significantly reduced”. Besides, in series [6], the “cleaved caspase-3 change after Phase 0 exposure” value is on record as “trended towards a concomitant increase”. Moreover, in series [7], the “pFOXM1 levels after normalization with historical control samples” value is recorded as “downward trend”. In the series on pS6 (matched Phase 0 samples), this compound gave a pS6 positive cells of 21.3%. In the series with pS6 (post-treatment specimens), this compound returned a pS6 positive cells of 36.7%. The p4EBP1 positive cells in the series with p4EBP1 (matched Phase 0 samples) is listed as 2.8%. For the same compound, the p4EBP1 positive cells with p4EBP1 (post-treatment specimens) amounted to 31.2%. Also, the “Phase 0 responders based on pharmacokinetic and pharmacodynamic results” value in the series on recurrent glioblastoma (6 of 8 patients with histologically evident recurrence) stood at 75%. In addition, in the series on recurrent glioblastoma (expansion cohort, 6 patients), the PFS6 came out at 16.7% and the “median OS” value is given as 7.8 months. The “median PFS” value in the series on recurrent glioblastoma (expansion cohort, 6 patients, 600 mg daily 21 days on/7 days off) is 9.7 weeks. Moreover, the “clinical efficacy of monotherapy” value in the series with recurrent glioblastoma (recurrent glioblastoma) is given as “limited clinical efficacy”. This compound displayed a maximum tolerated dose in series [8] of 900 mg daily. In addition, in the series on CDK4/6, the IC50 was 40 nM.
